Measurements as given in ChEMBL document CHEMBL2384906, “Biological activity, design, synthesis and structure activity relationship of some novel derivatives of curcumin containing sulfonamides” (Eur J Med Chem, 2013).
Converted amounts (≈) assume the structure as drawn. The source made the active and inactive calls. The rule behind the calls is not given here.

What was measured:
Pseudomonas aeruginosa [1] = experiment: Antimicrobial activity against Pseudomonas aeruginosa ATCC 15499 assessed as diameter of inhibition zone at 40 uM after 24 hrs by Kirby -Baur disc diffusion method; type: functional; conditions: ATCC 15499, 24 h, read-out: DIZ
In short: (§1)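 Kirby-Bauer disc diffusion was used. Acetone stocks (160 µM) were serially doubled down to 80, 40 and 20 µM. 4 µL of each went onto 5 mm sterile paper discs, which were dried 30 min at 50 °C. Inoculum was 1.5 × 10⁸ CFU/mL diluted to 3 × 10² CFU/mL, and 50 µL was spread on Mueller-Hinton agar. After 24 h at 37 °C the inhibition-zone diameter was measured. Ciprofloxacin served as positive control.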

Salmonella typhi [2] = experiment: Antimicrobial activity against Salmonella typhi ATCC 23564 after 24 hrs by broth micro serial dilution method; type: functional, Salmonella enterica subsp. enterica serovar Typhi; conditions: Salmonella enterica, ATCC 23564, 24 h
Curvularia lunata [3] = experiment: Antifungal activity against Curvularia lunata MTCC 581 assessed as zone of inhibition at 40 uM after 48 hrs by disc diffusion method; type: functional; conditions: MTCC 581, 48 h, read-out: IZ
In short: (§2)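 Spores from 4-day potato dextrose agar cultures, suspended in sterile water at 1.5 × 10⁵ CFU/mL. 0.2 mL was spread on potato dextrose agar. 5 mm filter-paper discs soaked with test compound were laid on the lawn. Incubation was 48 h at 28 °C, then the inhibition zone was measured in mm. Fluconazole was the positive control and acetone the negative control.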

Aspergillus flavus [4] = experiment: Antifungal activity against Aspergillus flavus MTCC 1021 assessed as zone of inhibition at 20 uM after 48 hrs by disc diffusion method; type: functional; in short: as §2
Bacillus cereus [5] = experiment: Antimicrobial activity against Bacillus cereus MTCC 7350 assessed as diameter of inhibition zone at 40 uM after 24 hrs by Kirby -Baur disc diffusion method; type: functional; conditions: MTCC 7350, 24 h, read-out: DIZ; in short: as §1
Escherichia coli [6] = experiment: Antimicrobial activity against Escherichia coli ATCC 35218 assessed as diameter of inhibition zone at 80 uM after 24 hrs by Kirby -Baur disc diffusion method; type: functional; conditions: ATCC 35218, 24 h, read-out: DIZ; in short: as §1
Aspergillus niger [7] = experiment: Antifungal activity against Aspergillus niger MTCC 1108 assessed as zone of inhibition at 80 uM after 48 hrs by disc diffusion method; type: functional; conditions: MTCC 1108, 48 h, read-out: IZ; in short: as §2
Pseudomonas aeruginosa [8] = experiment: Antimicrobial activity against Pseudomonas aeruginosa ATCC 15499 after 24 hrs by broth micro serial dilution method; type: functional; conditions: ATCC 15499, 24 h
In short: (§3)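 This was broth microdilution in autoclaved Mueller-Hinton broth. 150 µL of compound per well was serially diluted […], and 50 µL of test organism was added. Plates were incubated 24 h at 37 °C and optical density was read.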

Escherichia coli [9] = experiment: Antimicrobial activity against Escherichia coli ATCC 35218 after 24 hrs by broth micro serial dilution method; type: functional; conditions: ATCC 35218, 24 h; in short: as §3
HepG2 = experiment: Cytotoxicity against human HepG2 cells after 24 hrs by MTT assay; type: functional, cell-based
In short: (§4)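 The MTT assay seeded 5 × 10⁴ cells per well and grew them 24 h in RPMI 1640 with compound at 2.5–200 µM. Medium without cells was the blank and adriamycin the positive control. MTT was added for 4 h at 37 °C, formazan was solubilised, and absorbance was read at 570 nm. IC50 is the concentration that cuts viability 50% against untreated cells.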

Staphylococcus aureus [10] = experiment: Antimicrobial activity against Staphylococcus aureus ATCC 11632 after 24 hrs by broth micro serial dilution method; type: functional; conditions: ATCC 11632, 24 h; in short: as §3
HCT-116 = experiment: Cytotoxicity against human HCT116 cells after 24 hrs by MTT assay; type: functional, cell-based; in short: as §4
Escherichia coli [11] = experiment: Antimicrobial activity against Escherichia coli ATCC 35218 assessed as diameter of inhibition zone at 40 uM after 24 hrs by Kirby -Baur disc diffusion method; type: functional; conditions: ATCC 35218, 24 h, read-out: DIZ; in short: as §1
Trichoderma viride [12] = experiment: Antifungal activity against Trichoderma viride MTCC 1107 after 48 hrs; type: functional; conditions: MTCC 1107, 48 h
Curvularia lunata [13] = experiment: Antifungal activity against Curvularia lunata MTCC 581 assessed as zone of inhibition at 20 uM after 48 hrs by disc diffusion method; type: functional; conditions: MTCC 581, 48 h, read-out: IZ; in short: as §2
Bacillus cereus [14] = experiment: Antimicrobial activity against Bacillus cereus MTCC 7350 after 24 hrs by broth micro serial dilution method; type: functional; conditions: MTCC 7350, 24 h; in short: as §3
Aspergillus niger [15] = experiment: Antifungal activity against Aspergillus niger MTCC 1108 assessed as zone of inhibition at 40 uM after 48 hrs by disc diffusion method; type: functional; conditions: MTCC 1108, 48 h, read-out: IZ; in short: as §2
Trichoderma viride [16] = experiment: Antifungal activity against Trichoderma viride MTCC 1107 assessed as zone of inhibition at 80 uM after 48 hrs by disc diffusion method; type: functional; conditions: MTCC 1107, 48 h, read-out: IZ; in short: as §2
Salmonella typhi [17] = experiment: Antimicrobial activity against Salmonella typhi ATCC 23564 assessed as diameter of inhibition zone at 20 uM after 24 hrs by Kirby -Baur disc diffusion method; type: functional, Salmonella enterica subsp. enterica serovar Typhi; conditions: Salmonella enterica, ATCC 23564, 24 h; read-out: DIZ
Bacillus cereus [18] = experiment: Antimicrobial activity against Bacillus cereus MTCC 7350 assessed as diameter of inhibition zone at 20 uM after 24 hrs by Kirby -Baur disc diffusion method; type: functional; conditions: MTCC 7350, 24 h, read-out: DIZ; in short: as §1
Aspergillus flavus [19] = experiment: Antifungal activity against Aspergillus flavus MTCC 1021 assessed as zone of inhibition at 40 uM after 48 hrs by disc diffusion method; type: functional; conditions: MTCC 1021, 48 h, read-out: IZ; in short: as §2
Aspergillus flavus [20] = experiment: Antifungal activity against Aspergillus flavus MTCC 1021 after 48 hrs; type: functional; conditions: MTCC 1021, 48 h
Pseudomonas aeruginosa [21] = experiment: Antimicrobial activity against Pseudomonas aeruginosa ATCC 15499 assessed as diameter of inhibition zone at 80 uM after 24 hrs by Kirby -Baur disc diffusion method; type: functional; conditions: ATCC 15499, 24 h, read-out: DIZ; in short: as §1
QG-56 = experiment: Cytotoxicity against human QG56 cells after 24 hrs by MTT assay; type: functional, cell-based; in short: as §4
Mus musculus = experiment: Antiinflammatory activity in mouse assessed as inhibition of carrageenan-induced increase in paw volume at 200 mg/kg administered 1 hr prior to carrageenan challenge measured after 3 hrs relative to control; type: functional
In short: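 Mice were fasted 2 h and placed in groups of five. Controls received saline i.p. Phenylbutazone was given at 100 mg/kg i.p., curcumin at 200 mg/kg i.p., and derivatives at 200 mg/kg. After 1 h, 0.1 mL of 1% carrageenan in saline was injected subplantar into the right hind paw. Paw volume was followed by plethysmometer for 3 h, and % inhibition was calculated as (Vc − Vt)/Vc × 100.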

Bacillus cereus [22] = experiment: Antimicrobial activity against Bacillus cereus MTCC 7350 assessed as diameter of inhibition zone at 80 uM after 24 hrs by Kirby -Baur disc diffusion method; type: functional; conditions: MTCC 7350, 24 h, read-out: DIZ; in short: as §1
Escherichia coli [23] = experiment: Antimicrobial activity against Escherichia coli ATCC 35218 assessed as diameter of inhibition zone at 20 uM after 24 hrs by Kirby -Baur disc diffusion method; type: functional; conditions: ATCC 35218, 24 h, read-out: DIZ; in short: as §1
Salmonella typhi [24] = experiment: Antimicrobial activity against Salmonella typhi ATCC 23564 assessed as diameter of inhibition zone at 80 uM after 24 hrs by Kirby -Baur disc diffusion method; type: functional, Salmonella enterica subsp. enterica serovar Typhi; conditions: Salmonella enterica, ATCC 23564, 24 h; read-out: DIZ
Aspergillus niger [25] = experiment: Antifungal activity against Aspergillus niger MTCC 1108 after 48 hrs; type: functional; conditions: MTCC 1108, 48 h
Staphylococcus aureus [26] = experiment: Antimicrobial activity against Staphylococcus aureus ATCC 11632 assessed as diameter of inhibition zone at 80 uM after 24 hrs by Kirby -Baur disc diffusion method; type: functional; conditions: ATCC 11632, 24 h, read-out: DIZ; in short: as §1
Aspergillus flavus [27] = experiment: Antifungal activity against Aspergillus flavus MTCC 1021 assessed as zone of inhibition at 80 uM after 48 hrs by disc diffusion method; type: functional; conditions: MTCC 1021, 48 h, read-out: IZ; in short: as §2
Pseudomonas aeruginosa [28] = experiment: Antimicrobial activity against Pseudomonas aeruginosa ATCC 15499 assessed as diameter of inhibition zone at 20 uM after 24 hrs by Kirby -Baur disc diffusion method; type: functional; conditions: ATCC 15499, 24 h, read-out: DIZ; in short: as §1
Staphylococcus aureus [29] = experiment: Antimicrobial activity against Staphylococcus aureus ATCC 11632 assessed as diameter of inhibition zone at 20 uM after 24 hrs by Kirby -Baur disc diffusion method; type: functional; conditions: ATCC 11632, 24 h, read-out: DIZ; in short: as §1
HeLa = experiment: Cytotoxicity against human HeLa cells after 24 hrs by MTT assay; type: functional, cell-based; in short: as §4
Curvularia lunata [30] = experiment: Antifungal activity against Curvularia lunata MTCC 581 after 48 hrs; type: functional; conditions: MTCC 581, 48 h
Staphylococcus aureus [31] = experiment: Antimicrobial activity against Staphylococcus aureus ATCC 11632 assessed as diameter of inhibition zone at 40 uM after 24 hrs by Kirby -Baur disc diffusion method; type: functional; conditions: ATCC 11632, 24 h, read-out: DIZ; in short: as §1
Aspergillus niger [32] = experiment: Antifungal activity against Aspergillus niger MTCC 1108 assessed as zone of inhibition at 20 uM after 48 hrs by disc diffusion method; type: functional; in short: as §2
Curvularia lunata [33] = experiment: Antifungal activity against Curvularia lunata MTCC 581 assessed as zone of inhibition at 80 uM after 48 hrs by disc diffusion method; type: functional; conditions: MTCC 581, 48 h, read-out: IZ; in short: as §2
Trichoderma viride [34] = experiment: Antifungal activity against Trichoderma viride MTCC 1107 assessed as zone of inhibition at 40 uM after 48 hrs by disc diffusion method; type: functional; conditions: MTCC 1107, 48 h, read-out: IZ; in short: as §2
Trichoderma viride [35] = experiment: Antifungal activity against Trichoderma viride MTCC 1107 assessed as zone of inhibition at 20 uM after 48 hrs by disc diffusion method; type: functional; conditions: MTCC 1107, 48 h, read-out: IZ; in short: as §2
Salmonella typhi [36] = experiment: Antimicrobial activity against Salmonella typhi ATCC 23564 assessed as diameter of inhibition zone at 40 uM after 24 hrs by Kirby -Baur disc diffusion method; type: functional, Salmonella enterica subsp. enterica serovar Typhi; conditions: Salmonella enterica, ATCC 23564, 24 h; read-out: DIZ

## COc1cc(/C=C/C(CC(/C=C/c2ccc(O)c(OC)c2)=N/c2ccc(S(=O)(=O)Nc3ccccn3)cc2)=N\c2ccc(S(=O)(=O)Nc3ccccn3)cc2)ccc1O
Pseudomonas aeruginosa [1]
  zone of inhibition at 40 µM: 16 mm
Salmonella typhi [2]
  MIC: 40 µM (≈ 33.2 µg/mL)
Curvularia lunata [3]
  zone of inhibition at 40 µM: 9 mm
Aspergillus flavus [4]
  inhibition zone (IZ): inactive
Bacillus cereus [5]
  zone of inhibition at 40 µM: 15 mm
Escherichia coli [6]
  zone of inhibition at 80 µM: 17 mm
Aspergillus niger [7]
  zone of inhibition at 80 µM: 12 mm
Pseudomonas aeruginosa [8]
  MIC: 40 µM (≈ 33.2 µg/mL)
Escherichia coli [9]
  MIC: 40 µM (≈ 33.2 µg/mL)
HepG2
  IC50: 100 µM
Staphylococcus aureus [10]
  MIC: 40 µM (≈ 33.2 µg/mL)
HCT-116
  IC50: 50 µM
Escherichia coli [11]
  zone of inhibition at 40 µM: 16 mm
Trichoderma viride [12]
  MIC: 20 µM (≈ 16.6 µg/mL)
Curvularia lunata [13]
  zone of inhibition at 20 µM: 9 mm
Bacillus cereus [14]
  MIC: 40 µM (≈ 33.2 µg/mL)
Aspergillus niger [15]
  zone of inhibition at 40 µM: 9 mm
Trichoderma viride [16]
  zone of inhibition at 80 µM: 17 mm
Salmonella typhi [17]
  zone of inhibition at 20 µM: 12 mm
Bacillus cereus [18]
  zone of inhibition at 20 µM: 10 mm
Aspergillus flavus [19]
  zone of inhibition at 40 µM: 9 mm
Aspergillus flavus [20]
  MIC: > 80 µM
Pseudomonas aeruginosa [21]
  zone of inhibition at 80 µM: 18 mm
QG-56
  IC50: 100 µM
Mus musculus
  inhibition in vivo at 200 mg/kg: 9.6%
Bacillus cereus [22]
  zone of inhibition at 80 µM: 18 mm
Escherichia coli [23]
  zone of inhibition at 20 µM: 12 mm
Salmonella typhi [24]
  zone of inhibition at 80 µM: 19 mm
Aspergillus niger [25]
  MIC: 80 µM (≈ 66.5 µg/mL)
Staphylococcus aureus [26]
  zone of inhibition at 80 µM: 19 mm
Aspergillus flavus [27]
  zone of inhibition at 80 µM: 11 mm
Pseudomonas aeruginosa [28]
  zone of inhibition at 20 µM: 13 mm
Staphylococcus aureus [29]
  zone of inhibition at 20 µM: 13 mm
HeLa
  IC50: 50 µM
Curvularia lunata [30]
  MIC: 80 µM (≈ 66.5 µg/mL)
Staphylococcus aureus [31]
  zone of inhibition at 40 µM: 17 mm
Aspergillus niger [32]
  inhibition zone (IZ): inactive
Curvularia lunata [33]
  zone of inhibition at 80 µM: 12 mm
Trichoderma viride [34]
  zone of inhibition at 40 µM: 13 mm
Trichoderma viride [35]
  zone of inhibition at 20 µM: 10 mm
Salmonella typhi [36]
  zone of inhibition at 40 µM: 17 mm
